Hits are enriched below; roughly 2.1% of the tested compounds scored in any of these assays.
CXCR6 block: CXCR6 receptor inhibitors, primary screen, cell-based, beta-arrestin, luminescence, CHO-K1 PathHunter, 1536-well; C-X-C chemokine receptor type 6 (Homo sapiens), O00574; inhibition, % at 20 µM; hit rate 0.36% among 360,000; in the data active = inhibition above about 34%, passing the limit was not always enough;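 note: antagonist mode with CXCL16 agonist at 10 nM final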
Target sequence (O00574 whole entry, looked up): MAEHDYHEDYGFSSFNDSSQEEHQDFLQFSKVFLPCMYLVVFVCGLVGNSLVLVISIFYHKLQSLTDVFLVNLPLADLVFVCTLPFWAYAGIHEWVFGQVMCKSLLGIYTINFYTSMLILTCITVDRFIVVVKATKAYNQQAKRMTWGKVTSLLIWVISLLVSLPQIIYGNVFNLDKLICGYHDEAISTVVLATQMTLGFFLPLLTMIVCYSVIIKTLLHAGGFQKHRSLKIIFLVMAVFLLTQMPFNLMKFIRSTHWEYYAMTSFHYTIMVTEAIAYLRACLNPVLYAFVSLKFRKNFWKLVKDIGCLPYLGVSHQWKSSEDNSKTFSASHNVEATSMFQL
CCR6 antag: CCR6 receptor antagonists, primary screen, cell-based, CHO-K1, luminescence, beta-arrestin, uHTS | C-C chemokine receptor type 6 (Homo sapiens), P51684 | hit rate 0.49% among 340,000 | CHO-K1 CCR6 PathHunter beta-arrestin, CCL20-stimulated | inhibition, % at 20 µM;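 active = compounds whose inhibition of the agonist-driven luminescence signal at 20 µM reaches about 50%, limit read from the data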;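 note: cells stimulated with CCL20 at 14 nM final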
APJ antagonist: antagonists of human apelin receptor APJ, primary screen, CHO-K1 cells, beta-arrestin complementation, luminescence. P35414. inhibition, % at 20 µM. hit rate 0.32% among 330,000. AID 2521, 2010;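 active = inhibition above about 40% at 20 µM, limit read from the data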;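 note: cells challenged with 10 nM apelin-13 agonist together with compound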
APJ agonist: agonists of human apelin receptor APJ, primary screen, CHO-K1 cells, PathHunter beta-arrestin, luminescence; P35414; 0% DMSO wells, 100% apelin; activation, % at 20 µM; hit rate 0.11% among 330,000;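 active = activation more than six SD over the plate average, tested at 20 µM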
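Assay system: CHO-K1 APJ beta-arrestin complementation cell line / Compound: single test compound dose, 20 µM final, 1% DMSO / Times: overnight seeding, 90 min compound at 25 °C, 1 h detection / Technique: beta-gal luminescence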
HTR2A ag: mouse Htr2a agonists via beta-arrestin recruitment, primary screen, cell-based, luminescence; 5-hydroxytryptamine receptor 2A (Mus musculus), P35363; CHO-K1 mHTR2A beta-arrestin complementation; percent of 30 µM serotonin response; activation, % at 7.6 µM; hit rate 0.66% among 360,000; AID 624169, 2012;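 active = activation above a run cutoff, the mean activation of all tested compounds plus 3 SD, cut at about 14% in these data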
EBI2 block: EBI2 receptor antagonists, beta-arrestin recruitment, primary screen, cell-based, luminescence, 7a,25-OHC stimulation, uHTS; hit rate 0.81% among 360,000; G-protein coupled receptor 183 (Homo sapiens), P32249; 7a,25-OHC stimulated; inhibition, % at 5 µM; AID 651636, 2012; in the data active = inhibition above about 38%;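 note: enzyme fragment complementation signal reports receptor beta-arrestin coupling in cells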
EBI2 antag conf: EBI2 antagonist hit retest, beta-arrestin, confirmation, cell-based, single concentration, luminescence, 7a,25-OHC stimulation; 7a,25-OHC antagonism; shares compounds with EBI2 block; hit rate 29% among 2,400; inhibition, % at 5 µM;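 active = inhibition of at least 50%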
EBI2 ag: EBI2 agonist activity of antagonist hits, confirmation, counter-screen for EBI2 antagonist project, cell-based, single concentration, agonist mode, luminescence. 2,400 tested, under 10 active. activation, % at 5 µM. EBI2-expressing cells, 60 min; 0% vehicle, 100% 7α,25-dihydroxycholesterol control. shares compounds with EBI2 block;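 active = activation of at least 50%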
bGal cs: E. coli beta-galactosidase enzyme inhibition, confirmation, counter-screen for EBI2 antagonist project, biochemical, luminescence, single concentration; shares compounds with EBI2 block; purified beta-galactosidase, luminescent Galacton Star, 15 min; inhibition, % at 5 µM; hit rate 1% among 2,400; AID 652176, 2013;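 active = replicate-average signal at least 3 plate SD below neutral wells, shown as high inhibition, flagging enzyme-inhibiting false positives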;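 note: higher means stronger loss of beta-gal luminescence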
Of the large screens only hits and unclear results are named; the others gave an inactive call (follow-up assays come after a bar, where shown).

COc1ccc(CCNC(=O)c2cc(COc3c(C)cccc3C)on2)c(OC)c1	none
O=C(Nc1ccc(N2CCCC2)cc1)c1cccc(Cl)c1Cl	none
Cc1cc(C)c(CN2CCN(CCCn3cnc(C(=O)Nc4ccc(C)c(C)c4)n3)CC2)c(C)c1	none (no result: APJ antagonist, APJ agonist)
COc1ccccc1C=C1CCc2ccccc2C1=O	none (no result: CCR6 antag, APJ antagonist, APJ agonist)
COc1ccccc1/C=N/NC(=O)NC12CC3CC(CC(C3)C1)C2	EBI2 block 47.4 | EBI2 antag conf inactive | EBI2 ag inactive | bGal cs inactive
C[C@@H](NC(=O)c1nc[nH]c1C(=O)N[C@@H](Cc1ccccc1)C(=O)OCc1ccccc1)c1ccccc1	none
O=C(OCc1nnc(-c2ccc([N+](=O)[O-])cc2)o1)C1CCN(C(=O)c2ccc(Cl)cc2)CC1	EBI2 block 50 | EBI2 antag conf inactive | EBI2 ag inactive | bGal cs inactive
O=C(O)CN1C(=O)C2(OCCO2)c2cc(Br)ccc21	none
O=C(/C=C/c1cccs1)N1CCC2(CC1)Oc1ccc(Cl)cc1C(=O)C21CC(c2cccnc2)=NO1 (stereo unspecified)	EBI2 block 66 | EBI2 antag conf inactive | EBI2 ag inactive | bGal cs inactive
O=c1n(Cc2ccccc2)c2cc(Cl)cnc2n1Cc1ccccc1	EBI2 block 71.2 | EBI2 antag conf 50.4 | EBI2 ag inactive | bGal cs inactive
CC(=O)c1ccc2ccccc2c1OC(=O)c1ccncc1	none (no result: CCR6 antag, APJ antagonist, APJ agonist)
O=C(CCC(=O)OCC(=O)c1ccc(Br)cc1)NC1CCCCC1	none
COc1ccc(C(=O)N/N=C/c2ccc(OC)c(COc3ccccc3)c2)cc1	none
Cc1ccc2[nH]c(C(=O)N3CCN(C=O)CC3)cc2c1	EBI2 block 75.5 | EBI2 antag conf inactive | EBI2 ag inactive | bGal cs inactive
CCOC(=O)C1CCCN(C(=O)c2cc3cc(OC)c(OC)cc3[nH]2)C1 (stereo unspecified)	none
CC(=O)Nc1cc(NC(C)=O)cc(C(=O)OCC(=O)N(c2ccccc2)C2CCS(=O)(=O)C2)c1 (stereo unspecified)	none
Nc1c(S(=O)(=O)c2ccccc2)c2nc3ccccc3nc2n1/N=C/c1cccc(O)c1	EBI2 block 68.4 | EBI2 antag conf inactive | EBI2 ag inactive | bGal cs inactive
Cc1cc(Br)ccc1OCC(=O)NNC(=O)Cc1ccccc1	EBI2 block 46 | EBI2 antag conf inactive | EBI2 ag inactive | bGal cs inactive
Nc1ccc(N2CCN(c3ccc(F)cc3)CC2)cc1	none
O=C1c2ccccc2C(=O)N1CC(O)COc1ccc(Br)cc1 (stereo unspecified)	none
COc1ccc(NC(=O)c2sc(SCc3ccccc3)nc2N)cc1	EBI2 block 88 | EBI2 antag conf 69 | EBI2 ag inactive | bGal cs inactive
C=CCN1CCN(C(=O)c2ccc(-c3ccccc3)cc2)CC1	EBI2 block 77.0 | EBI2 antag conf inactive | EBI2 ag inactive | bGal cs inactive
Cc1nc2ccccc2c2oc(C(=O)N3CCN(C4CCCCC4)CC3)cc12	EBI2 block 86.9 | EBI2 antag conf 76.7 | EBI2 ag inactive | bGal cs inactive
O=C(CCC(=O)N1CCOc2ccccc21)N1CCN(c2ccccc2)CC1	none
CCOc1cc(/C=N/NC(=O)c2nnn(-c3nonc3N)c2C)ccc1OCc1cccc(F)c1	EBI2 block 41.9 | EBI2 antag conf inactive | EBI2 ag inactive | bGal cs inactive
CN1CCCC(OC(=O)c2cc(Cl)ccc2Cl)C1 (stereo unspecified)	none
S=c1[nH]nc(COc2ccc(Cl)cc2Cl)n1-c1ccccc1	none
CCOc1ccc(NC(=O)CN(C)C(=O)c2cc3c(s2)CCC3)cc1OCC	none (no result: CCR6 antag, APJ antagonist, APJ agonist)
O=C1C=C(O)c2cccc(O)c2C1=O	none
COc1ccc(NC(=O)CCN2CCN(S(=O)(=O)c3cc(Cl)ccc3Cl)CC2)cc1	EBI2 block 47.7 | EBI2 antag conf inactive | EBI2 ag inactive | bGal cs inactive
O=C(COc1ccc(F)cc1)N1CCC(Cc2ccccc2)CC1	EBI2 block 74 | EBI2 antag conf 50 | EBI2 ag inactive | bGal cs inactive
O=C(CCC(=O)N1CCOCC1)NCCc1ccccc1	none
CCCc1cc(=O)[nH]c(SCC(=O)Nc2oc(C)c3c(C)n[nH]c(=O)c23)n1	none
COc1cccc(NC(=O)C(Sc2nnc(Nc3ccccc3C)s2)c2ccccc2)c1 (stereo unspecified)	EBI2 block 46 | EBI2 antag conf inactive | EBI2 ag inactive | bGal cs inactive
CCOC(=O)c1c(NC(=O)CN2CCCc3ccccc32)sc(C)c1C	none
CSCC[C@H](NC(=O)c1cccnc1)c1nnc2ccccn12	none
O=C(CSc1ccc(Cl)cc1)N1CCC(c2nc3ccccc3s2)CC1	EBI2 block 82.5 | EBI2 antag conf 66.4 | EBI2 ag inactive | bGal cs inactive
O=C(CSc1nnc(NC(=O)c2ccco2)s1)Nc1ccc2c(c1)OCCO2	none
N#Cc1ccc(Cl)cc1NC(=O)COC(=O)c1cccc(S(=O)(=O)N2CCOCC2)c1	none
O=C(c1nc2ccc(Cl)cn2c1CNCC[C@@H]1C[C@@H]2C=C[C@H]1C2)N1CCCCCCC1	EBI2 block 60.9 | EBI2 antag conf inactive | EBI2 ag inactive | bGal cs inactive
O=C1NC(Cc2ccccc2)c2nc3cc(F)c(F)cc3c(=O)n2-c2cc3ccccc3cc21 (stereo unspecified)	EBI2 block 44.5 (no result: CCR6 antag, APJ antagonist, APJ agonist) | EBI2 antag conf inactive | EBI2 ag inactive | bGal cs inactive
CC(=O)c1cccc(OCC(O)CNCCOc2ccc(C)cc2)c1 (stereo unspecified)	none
